Results as given in ChEMBL document CHEMBL1140232, “Surprising alteration of antibacterial activity of 5"-modified neomycin against resistant bacteria” (2008).
Values after ≈ are worked out from the molar mass of the structure shown.

Assays:
[1] = test system: Escherichia coli; assay: Antibacterial activity against aminoglycoside-susceptible Escherichia coli ATCC 25922 after 12 to 18 hrs; type: functional
Outline: (§1)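 Broth microdilution. Bacterial suspension adjusted with broth to absorbance 0.08–0.1 at 625 nm, diluted further in broth, and mixed in wells with 2-fold serial dilutions of compound. Plates incubated at 35°C for 12–18 h. MIC is the lowest concentration inhibiting growth; each determination repeated at least three times.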

[2] = test system: Staphylococcus aureus; assay: Antibacterial activity against aminoglycoside-susceptible Staphylococcus aureus ATCC 25923 after 12 to 18 hrs; type: functional; outline: as §1
[3] = test system: Escherichia coli; assay: Antibacterial activity against aminoglycoside-susceptible Escherichia coli TG1 after 12 to 18 hrs; type: functional; outline: as §1
[4] = test system: Escherichia coli; assay: Antibacterial activity against Escherichia coli TG1 pSF815 plasmid encoded for AAC(6')/APH(2') after 12 to 18 hrs; type: functional; outline: as §1
[5] = test system: Escherichia coli; assay: Antibacterial activity against Escherichia coli TG1 pTZ19U-3 plasmid encoded for APH(3')-1 after 12 to 18 hrs; type: functional; outline: as §1
[6] = test system: Enterococcus; assay: Activity of Enterococcus APH(3')-3a
[7] = test system: Enterococcus; assay: Ratio of kcat to Km of Enterococcus APH(3')-3a
[8] = test system: Escherichia coli; assay: Antibacterial activity against Escherichia coli TG1 pET28a plasmid encoded for APH(3')-3a after 12 to 18 hrs; type: functional; outline: as §1

Row | MIC [1] [µg/mL] | MIC [2] [µg/mL] | MIC [3] [µg/mL] | MIC [4] [µg/mL] | MIC [5] [µg/mL] | Km [6] [µM] | Vmax [6] [µmol/min/mg] | kcat [6] [s⁻¹] | kcat/Km [7] [×10⁴ /M/s] | MIC [8] [µg/mL] | Compound
1 | 8 (≈ 11.7 µM) | 0.5 (≈ 0.73 µM) | 8 (≈ 11.7 µM) | 16 (≈ 23.4 µM) | ≥ 2000 | 60 | 0.9 | 0.45 | 0.75 | 64 (≈ 93.5 µM) | C[C@H](N)C(=O)NC[C@H]1O[C@@H](O[C@@H]2[C@@H](O)[C@H](N)C[C@H](N)[C@H]2O[C@H]2O[C@H](CN)[C@@H](O)[C@H](O)[C@H]2N)[C@H](O)[C@@H]1O[C@H]1O[C@@H](CN)[C@@H](O)[C@H](O)[C@H]1N
2 | 8 (≈ 11.3 µM) | 0.5 (≈ 0.703 µM) | 8 (≈ 11.3 µM) | 16 (≈ 22.5 µM) | ≥ 2000 | 70 | 0.72 | 0.36 | 0.51 | 64 (≈ 90 µM) | NC[C@@H]1O[C@H](O[C@H]2[C@@H](O)[C@H](O[C@@H]3[C@@H](O)[C@H](N)C[C@H](N)[C@H]3O[C@H]3O[C@H](CN)[C@@H](O)[C@H](O)[C@H]3N)O[C@@H]2CNC(=O)[C@H]2CCCN2)[C@H](N)[C@@H](O)[C@@H]1O
3 | 8 (≈ 11.3 µM) | 1 (≈ 1.41 µM) | 16 (≈ 22.6 µM) | 16 (≈ 22.6 µM) | ≥ 2000 | 100 | 0.72 | 0.36 | 0.36 | 125 (≈ 176 µM) | CNCc1cn(C[C@H]2O[C@@H](O[C@@H]3[C@@H](O)[C@H](N)C[C@H](N)[C@H]3O[C@H]3O[C@H](CN)[C@@H](O)[C@H](O)[C@H]3N)[C@H](O)[C@@H]2O[C@H]2O[C@@H](CN)[C@@H](O)[C@H](O)[C@H]2N)nn1
4 | 16 (≈ 21.6 µM) | 2 (≈ 2.7 µM) | 16 (≈ 21.6 µM) | 32 (≈ 43.1 µM) | 125 (≈ 168 µM) | 78 | 0.79 | 0.4 | 0.51 | 32 (≈ 43.1 µM) | NCCCC[C@H](N)C(=O)NC[C@H]1O[C@@H](O[C@@H]2[C@@H](O)[C@H](N)C[C@H](N)[C@H]2O[C@H]2O[C@H](CN)[C@@H](O)[C@H](O)[C@H]2N)[C@H](O)[C@@H]1O[C@H]1O[C@@H](CN)[C@@H](O)[C@H](O)[C@H]1N

The remaining lines, values behind:

Row | Compound | MIC [1] [µg/mL] | MIC [2] [µg/mL] | MIC [3] [µg/mL] | MIC [4] [µg/mL] | MIC [5] [µg/mL] | Km [6] [µM] | Vmax [6] [µmol/min/mg] | kcat [6] [s⁻¹] | kcat/Km [7] [×10⁴ /M/s] | MIC [8] [µg/mL]
5 | NC[C@@H]1O[C@H](O[C@H]2[C@@H](O)[C@H](O[C@@H]3[C@@H](O)[C@H](N)C[C@H](N)[C@H]3O[C@H]3O[C@H](CN)[C@@H](O)[C@H](O)[C@H]3N)O[C@@H]2CNC(=O)c2cc(-c3ccccc3)nc3ccccc23)[C@H](N)[C@@H](O)[C@@H]1O | 8 (≈ 9.47 µM) | 4 (≈ 4.73 µM) | 8 (≈ 9.47 µM) | 16 (≈ 18.9 µM) | ≥ 2000 | 400 | 0.38 | 0.19 | 0.048 | 32 (≈ 37.9 µM)
6 | NC[C@@H]1O[C@@H](O[C@H]2[C@H](O)[C@@H](O[C@H]3O[C@H](CO)[C@@H](O)[C@H](N)[C@H]3O)[C@H](N)C[C@@H]2N)[C@@H](O)[C@H](O)[C@H]1O [KANAMYCIN A] | – | – | – | – | – | 8.2 | 6.96 | 3.48 | 42.4 | 125 (≈ 258 µM)
7 | CN(C)Cc1cn(C[C@H]2O[C@@H](O[C@@H]3[C@@H](O)[C@H](N)C[C@H](N)[C@H]3O[C@H]3O[C@H](CN)[C@@H](O)[C@H](O)[C@H]3N)[C@H](O)[C@@H]2O[C@H]2O[C@@H](CN)[C@@H](O)[C@H](O)[C@H]2N)nn1 | 8 (≈ 11.1 µM) | 2 (≈ 2.77 µM) | 8 (≈ 11.1 µM) | 16 (≈ 22.1 µM) | ≥ 2000 | 120 | 0.65 | 0.33 | 0.28 | 64 (≈ 88.5 µM)
8 | NC[C@@H]1O[C@H](O[C@H]2[C@@H](O)[C@H](O[C@@H]3[C@@H](O)[C@H](N)C[C@H](N)[C@H]3O[C@H]3O[C@H](CN)[C@@H](O)[C@H](O)[C@H]3N)O[C@@H]2Cn2cc(CNC(=O)c3cc(-c4ccccc4)nc4ccccc34)nn2)[C@H](N)[C@@H](O)[C@@H]1O | 32 (≈ 34.6 µM) | 8 (≈ 8.64 µM) | 8 (≈ 8.64 µM) | 32 (≈ 34.6 µM) | 500 (≈ 540 µM) | 410 | 0.3 | 0.15 | 0.037 | 16 (≈ 17.3 µM)
9 | NC[C@@H]1O[C@H](O[C@H]2[C@@H](O)[C@H](O[C@@H]3[C@@H](O)[C@H](N)C[C@H](N)[C@H]3O[C@H]3O[C@H](CN)[C@@H](O)[C@H](O)[C@H]3N)O[C@@H]2Cn2cc(CNC(=O)[C@@H]3CCCN3)nn2)[C@H](N)[C@@H](O)[C@@H]1O | 16 (≈ 20.2 µM) | 2 (≈ 2.53 µM) | 16 (≈ 20.2 µM) | 16 (≈ 20.2 µM) | ≥ 2000 | 175 | 0.4 | 0.2 | 0.14 | 64 (≈ 80.8 µM)
